MC4R barr agon = activates human MC4R beta-arrestin recruitment. U2OS MC4R beta-arrestin complementation, luminescence; percent of melanotan II response, DMSO zero. activation, % at 8.9 µM. 0.98% of 360,000 active. AID 540308;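 active = activation above a per-plate cutoff, the mean activation of sample wells on that plate plus 3 SD, cut at about 8% in these data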
Target sequence (P32245 whole entry, looked up): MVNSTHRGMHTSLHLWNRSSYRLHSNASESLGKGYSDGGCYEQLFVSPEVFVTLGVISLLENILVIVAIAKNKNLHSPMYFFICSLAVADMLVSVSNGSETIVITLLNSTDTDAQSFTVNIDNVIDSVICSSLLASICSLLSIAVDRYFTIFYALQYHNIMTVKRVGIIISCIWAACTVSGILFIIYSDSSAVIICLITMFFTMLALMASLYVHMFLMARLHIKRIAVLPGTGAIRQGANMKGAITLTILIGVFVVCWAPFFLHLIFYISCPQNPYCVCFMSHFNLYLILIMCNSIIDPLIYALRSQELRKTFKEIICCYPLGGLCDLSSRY
Beta2AR agonist = human beta-2 adrenergic receptor agonism by FAP | 0.43% of 340,000 active | Am2.2-beta2AR cells, FAP receptor internalization, flow cytometry | AID 504454 | P07550 | response, % (test concentration not listed);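 active = response above a set limit, near 3 SD of response in nonfluorescent compounds, cut at about 42% in these data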
Target sequence (P07550 whole entry, looked up): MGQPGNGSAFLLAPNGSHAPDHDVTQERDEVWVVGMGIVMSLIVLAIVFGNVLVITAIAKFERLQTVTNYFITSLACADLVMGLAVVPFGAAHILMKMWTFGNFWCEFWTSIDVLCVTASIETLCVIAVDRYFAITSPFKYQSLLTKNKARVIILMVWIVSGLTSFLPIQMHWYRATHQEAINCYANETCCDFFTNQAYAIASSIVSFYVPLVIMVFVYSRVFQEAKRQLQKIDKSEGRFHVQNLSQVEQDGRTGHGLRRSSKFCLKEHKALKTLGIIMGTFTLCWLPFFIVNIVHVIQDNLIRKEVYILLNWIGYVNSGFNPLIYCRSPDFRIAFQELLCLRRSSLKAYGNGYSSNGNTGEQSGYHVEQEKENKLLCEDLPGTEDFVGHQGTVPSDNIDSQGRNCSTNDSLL
MC4R antag cAMP = human MC4R antagonism in cAMP assay | P32245 | MC4R-expressing cells, MTII-stimulated cAMP, LANCE TR-FRET | inhibition, % at 6.5 µM | 0.48% of 360,000 active;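 active = inhibition above its plate's cutoff, the mean of tested wells on that plate plus 3 SD, cut at about 29% in these data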;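 also: 0% = Melanotan II alone and 100% = Melanotan II plus saturating MCL0020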
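System: U2OS cells stably expressing human melanocortin 4 receptor (MC4R). Reagent: Melanotan II challenge after compound preincubation. Doses: 6.5 µM. Times: 30-min compound, 1-h challenge, 1-h detection, room temperature. Measured by: TR-FRET with Eu-cAMP and labeled anti-cAMP, 671 nm. Replicates: singlicate.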
m5-HT2A agonist = activates the mouse 5-HT2A serotonin receptor | activation, % at 7.6 µM | AID 624169 | 0.66% of 360,000 active | CHO-K1 mHTR2A beta-arrestin complementation, luminescence; percent of 30 µM serotonin response;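 active = activation above a run cutoff, the mean activation of all tested compounds plus 3 SD, cut at about 14% in these data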;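 also: 0% = plate median of compound wells and 100% = 30 µM serotonin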
TAAR1 ag = agonists of human TAAR1; activation, % at 3 µM; CHO RD-HGA16 TAAR1, Fluo-8 calcium fluorescence; vehicle wells 0%, saturating PEA agonist 100%; 0.99% of 360,000 active; AID 624467; Q96RJ0;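 active = activation above the mean activation of all test compounds in the run plus 3 SD, cut at about 38% in these data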
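test system = CHO RD-HGA16 cells carrying human TAAR1 plus Gα16 | schedule = 17-24 h seeding, 75 min 37 °C dye, 30 min RT | compound dosing = 3 µM single concentration | control set = DMSO and PEA EC100 | replicates = n 1 | signal = Fluo-8 fluorescence, 5 s baseline then 140 s kinetic read | measure = percent activation vs PEA EC100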
TAAR1 antag = human TAAR1 antagonism. Q96RJ0. CHO RD-HGA16 TAAR1, Fluo-8 calcium fluorescence, antagonist. inhibition, % at 3 µM. 1.5% of 360,000 active;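 active = inhibition above a per-plate cutoff, the mean inhibition of test compounds on that plate plus 3 SD, cut at about 49% in these data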;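 also: 0% = DMSO plus EC80 beta-PEA response and 100% = DMSO alone without agonist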
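Test system – hTAAR1-expressing CHO RD-HGA16 cells, Gα16-coupled · Also added – β-PEA at EC80 concentration, post-compound challenge · Compound – 3 µM, single point · Incubation – dye loading 75 min at 37 °C, then 30 min room temperature · Measured by – Fluo-8 intracellular calcium dye fluorescence, real-time kinetic reads · Benchmarks – vehicle and agonist controls · Replicates – singlicate, one well per test compound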
nonsel antag count = counter-screen for TAAR1 antagonists: nonselective antagonists; shares compounds with TAAR1 antag; 77% of 2,400 active; inhibition, % at 3 µM; counterscreen cell line, calcium fluorescence, antagonist mode; in the data active = inhibition above about 22%;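 also: CHO-Ga16 host cells stimulated with ATP at an EC80 level; 0% = agonist EC80 plus vehicle and 100% = vehicle without agonist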
TAAR1 ant conf = confirmation of human TAAR1 antagonists | TAAR1-expressing cells, fluorescence antagonist read-out | inhibition, % at 3 µM | shares compounds with TAAR1 antag | 40% of 2,400 active | AID 651785; in the data active = inhibition above about 49%;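 also: CHO-Ga16 host cells challenged with agonist PEA near its EC80; 0% = agonist at EC80 plus vehicle and 100% = vehicle with no agonist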
Ga16 nonsel ag = nonselective Ga16 agonist in TAAR1 antagonist counter-screen; 18% of 2,400 active; activation, % at 3 µM; shares compounds with TAAR1 antag; Ga16-expressing cells, calcium fluorescence, agonist counterscreen; AID 651953; in the data active = activation above about 12%;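 also: 0% = vehicle wells and 100% = saturating stimulus response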
TAAR1 ag count = TAAR1 agonism, antagonist counter-screen; 2% of 2,400 active; activation, % at 3 µM; shares compounds with TAAR1 antag; hTAAR1 cell line, fluorescence activation, agonist mode; AID 651955; in the data active = activation above about 37%;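 also: CHO cells stably expressing TAAR1 with calcium dye readout; 0% = DMSO vehicle and 100% = full agonist response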
Active calls of the source: *; nt = no result given. This is a sample that favours compounds with a hit; in the whole collection about 4.3% have one here.

SMILES	MC4R barr agon	Beta2AR agonist	MC4R antag cAMP	m5-HT2A agonist	TAAR1 ag	TAAR1 antag	nonsel antag count	TAAR1 ant conf	Ga16 nonsel ag	TAAR1 ag count
Cc1cc(/C=N/n2cnnc2)c(C)n1-c1ccc(Cl)cc1	1	-7	-6	1	-2	-11	nt	nt	nt	nt
COc1cc(C(=O)OCCc2cc3ccccc3c(=O)o2)cc(OC)c1OC	1	-9	-22	0	9	65*	27*	39	8	5
Cc1ccccc1CN1C(=O)/C(=C\c2ccc(C(=O)NCCN3CCOCC3)cc2)Sc2ccccc21	-2	9	11	-12	31	53*	26*	37	11	33
Cc1ccc(CNc2ccc([N+](=O)[O-])cc2C(N)=O)cc1	0	-3	-1	-4	6	7	nt	nt	nt	nt
CCN(CC)CCCNC(=O)c1cc2cc(Cl)ccc2nc1N	nt	nt	nt	nt	0	-7	nt	nt	nt	nt
CN(c1ccccc1)S(=O)(=O)c1cc(C(=O)N2CCN(c3ccccn3)CC2)ccc1Cl	-1	9	1	-8	7	60*	19	34	6	5
Cc1c(C(=O)N(Cc2ccccc2)C(C)C)oc2ccc(S(=O)(=O)N3CCOCC3)cc12	0	19	8	9	11	80*	33*	61*	13*	11
COCCNC(=O)C1Cc2c(-c3cccc(NC(C)=O)c3)ccnc2O1 (configuration not stated)	-3	nt	5	0	1	14	nt	nt	nt	nt
CCCC(=O)N1CCC1(C)C(=O)Nc1ncc(C(=O)OC)s1 (configuration not stated)	-1	nt	-3	1	2	-21	nt	nt	nt	nt
COc1ccc(Nc2ncc(C(=O)N3CCN(c4ccc(F)cc4)CC3)c3ccccc23)cc1	-1	18	-1	-5	25	55*	37*	54*	11	8
CCN(CC(=O)Nc1cccc(F)c1)CC(=O)Nc1ccccc1OC	-1	-7	10	0	2	-16	nt	nt	nt	nt
CN1CCN(c2ccccc2NC(=O)c2ccc(N3CCCC3)c([N+](=O)[O-])c2)CC1	-2	-5	-1	-8	8	16	nt	nt	nt	nt
CC(=NNc1cc(C)c2cc(C)ccc2n1)c1ccccn1	nt	nt	nt	nt	24	39	nt	nt	nt	nt
COc1ccc(C2=NS(=O)(=O)N(C)C(C(=O)Nc3cc(C)ccc3O)=C2)cc1OC	-2	9	7	0	13	70*	40*	51*	9	6
Cc1ccc(S(=O)(=O)c2cc3c(=O)n4cccc(C)c4nc3n(Cc3ccncc3)c2=N)cc1	-1	-3	1	-6	nt	nt	nt	nt	nt	nt
C=CCNc1cccc2c1S(=O)(=O)N[C@H](CC(C)C)CO2	nt	nt	nt	nt	-2	7	nt	nt	nt	nt
O=C(C1CCCN(c2ncnc3c2nc2n3CCCCC2)C1)N1CCN(c2ccccc2)CC1 (configuration not stated)	-1	4	17	-3	16	52*	23*	36	10	18
CCC1CN(C(=O)N2CCC(C(=O)NCc3ccco3)CC2)c2cc(C)ccc2O1 (configuration not stated)	-4	4	6	-1	14	50*	28*	49*	9	9
O=C(N=Nc1c(O)n(Cc2ccccc2)c2ccccc12)c1ccc(O)cc1	2	-13	-6	-1	3	51*	21	32	3	-3
O=C(N/N=C/c1ccc(OC(=O)c2ccccc2Br)cc1)c1ccccn1	8.9*	4	-4	-1	7	52*	30*	44	7	5
Cc1ccc(C)c2[nH]c(=O)c(CCNC(=O)c3cc4ccccc4o3)cc12	0	-9	12	4	6	49*	24*	25	7	3
CC(C)c1ccc(NC(=O)N(CCc2nc3ccccc3[nH]2)C2CCCC2)cc1	-2	1	8	-8	4	54*	30*	38	5	6
O=C(NCc1ccccc1)[C@@H]1CCCN1C(=O)[C@H]1CCCN1C(=O)c1ccc(F)c(F)c1	nt	nt	nt	nt	0	-26	nt	nt	nt	nt
COC(=O)[C@@]12C[C@@H](CC(=O)N3CCC(c4ccccc4)CC3)C(=O)N(Cc3ccc4c(c3)OCO4)C1=CCC(C)(C)C2	nt	nt	nt	2	2	-36	nt	nt	nt	nt
COCCN1Cc2cc(C(=O)OC)c3c(c2C1=O)c1cc(OC)ccc1n3C(=O)c1ccccc1	nt	nt	nt	nt	15	74*	34*	58*	7	8
SMILES	MC4R barr agon	Beta2AR agonist	MC4R antag cAMP	m5-HT2A agonist	TAAR1 ag	TAAR1 antag	nonsel antag count	TAAR1 ant conf	Ga16 nonsel ag	TAAR1 ag count
CC(=O)Nc1cc(-c2cccc(C(=O)NCCN(C)C)c2)cn2c(-c3ccccc3)cnc12	2	nt	11	-2	10	-16	nt	nt	nt	nt
O=C(c1ccc(-c2ccc([N+](=O)[O-])cc2)o1)N1CCCC(C(F)(F)F)C1 (configuration not stated)	-1	-7	1	-8	-1	9	nt	nt	nt	nt
CCCC(=O)N1CCC1(C)C(=O)Nc1ccc2nccnc2c1 (configuration not stated)	1	nt	4	7	2	6	nt	nt	nt	nt
COc1ccc(CC(N)c2csc(NC(=O)Nc3ccc(F)cc3)n2)cc1 (configuration not stated)	0	nt	-5	-6	13	25	nt	nt	nt	nt
CCCc1nc2nc(C)c(NS(=O)(=O)c3ccc(C)c(C)c3)c(=O)n2[nH]1	0	nt	4	-3	5	-10	nt	nt	nt	nt
CC(C(=O)Nc1nc(-c2ccc(F)cc2)cs1)N1C(=O)C2CC=CCC2C1=O (configuration not stated)	1	36	9	11	19	78*	40*	65*	12*	12
COc1ccc(C2=NOC(Cn3nc(C(=O)NCc4cccc(Br)c4)cc3-c3ccccc3)C2)cc1 (configuration not stated)	-2	7	5	9	12	57*	30*	36	6	3
Cc1nc(-c2cccc(NC(=O)COc3ccc(Cl)cc3)c2)cs1	-2	-2	-3	6	0	55*	30*	43	5	0
O=C(Nc1ccncc1)Nc1ccncc1	2	2	15	8	2	1	nt	nt	nt	nt
Cc1ccccc1CN1C(=O)[C@H]2Cc3c([nH]c4ccccc34)C(C)(C)N2C1=O	0	-2	14	8	15	63*	23*	35	6	6
CN(Cc1ccccc1)Cc1nc2c(c(=O)n(C)c(=O)n2C)n1Cc1ccc(F)cc1	-1	-6	0	1	13	2	nt	nt	nt	nt

Assay outcomes: PubChem BioAssay, several laboratories
